Experimental data as given in ChEMBL document CHEMBL1800043, “(-)-Duryne and its homologues, cytotoxic acetylenes from a marine Sponge Petrosia sp” (J Nat Prod, 2011).

System: HeLa
Assay: Cytotoxicity against human HeLa cells after 72 hrs by MTT assay
Type: functional, cell-based
How it was run: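 HeLa cells grown in DMEM with 10% FBS, 2 μg/mL gentamycin and 2 μg/mL antibiotic-antimycotic at 37 °C under 5% CO2. Seeded at 1 × 10^4 cells/mL and preincubated 24 h. Sample added, then incubated 72 h. MTT (1 mg/mL saline) added for 3 h. Supernatant discarded, formazan dissolved in DMSO, absorbance read for IC50. Adriamycin was the positive control.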

Compound | IC50 [nM]
C#C[C@H](O)/C=C/CCCCCCCCC/C=C\CCCCCCCCC/C=C/[C@@H](O)C#C | 500
C#C[C@H](O)/C=C/CCCCCCCCC/C=C\CCCCCCCCCCC/C=C/[C@@H](O)C#C | 260
C#C[C@H](O)/C=C/CCCCC/C=C\CCCC/C=C\CCCCCCCCC/C=C/[C@@H](O)C#C | 260
C#C[C@H](O)/C=C/CCCCCCC/C=C\CCCC/C=C\CCCCCCCCC/C=C/[C@@H](O)C#C | 100
C#C[C@H](O)/C=C/CCCCCCCCC/C=C\CCCC/C=C\CCCCCCCCC/C=C/[C@@H](O)C#C | 80
C#C/C=C\[C@@H](O)CCCCCCCCCCC/C=C\CCCCCCCCC/C=C/[C@@H](O)C#C | 340
COc1cccc2c1C(=O)c1c(O)c3c(c(O)c1C2=O)C[C@@](O)(C(=O)CO)C[C@@H]3O[C@H]1C[C@H](N)[C@H](O)[C@H](C)O1 [DOXORUBICIN] | 1640
